# Data reported in ChEMBL document CHEMBL5303300, “EUbOPEN Chemogenomics Library - Multiplex” (2023).
# Where “and” joins values, the source holds several entries; their conditions need not be identical. Equal entries are not always repeated.
# Legend:
# Fibroblast = assay: Multiplex assay against human fibroblast; type: toxicity, cell-based; conditions: number of replicates 2
# Procedure, shortened: (§1)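 On a CQ1 microscope at 37°C and 5% CO2, live cells were imaged after compound addition. They had been stained at seeding with Hoechst33342, BioTracker Green Microtubule Cytoskeleton Dye, MitoTracker Red and Annexin V Alexa Fluor 680. CellPathfinder machine-learning gating assigned cells to Hoechst high-intensity objects or normal cells, normal cells to healthy, pyknosed or fragmented nuclei, and pyknosed cells to mitotic or apoptotic. Tubulin, mitochondrial-mass and membrane-permeability phenotypes are per cents of healthy-nucleus cells.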
# HEK-293T = assay: Multiplex assay against HEK293T; type: toxicity, cell-based; conditions: human, number of replicates 2; procedure, shortened: as §1
# [1] = 24 h, 10 µM, compound concentration 10 uM
# [2] = 48 h, 1 µM, compound concentration 1 uM
# [3] = 48 h, 10 µM, compound concentration 10 uM
# [4] = 12 h, 1 µM, compound concentration 1 uM
# [5] = 12 h, 10 µM, compound concentration 10 uM
# [6] = 24 h, 1 µM, compound concentration 1 uM
compound,measurement,setting,value
CN1CCc2cc(Cl)c(O)cc2[C@@H](c2ccccc2)C1.Cl,Population Mitochondria Different-Phenotype (%),Fibroblast; [1],2% and 0%
same,Population Mitotic Cells (%),Fibroblast; [1],35% and 16%
same,Population Normal (%),Fibroblast; [1],100%
same,Population Pyknosed Nuclei (%),Fibroblast; [1],7% and 2%
same,Population Tubulin-Different-Phenotype (%),Fibroblast; [1],20% and 10%
same,Total Cell Count,Fibroblast; [1],265 and 295
same,Population Apoptotic (%),Fibroblast; [2],53% and 75%
same,Population Fragmented Nuclei (%),Fibroblast; [2],9% and 18%
same,Population Healthy Nuclei (%),Fibroblast; [2],72% and 73%
same,Population Hoechst High Intensity Objects (%),Fibroblast; [2],0%
same,Population Membrane Permeable-Phenotype (%),Fibroblast; [2],8% and 4%
same,Population Mitochondria Different-Phenotype (%),Fibroblast; [2],1% and 2%
same,Population Mitotic Cells (%),Fibroblast; [2],46% and 25%
same,Population Normal (%),Fibroblast; [2],100% and 99%
same,Population Pyknosed Nuclei (%),Fibroblast; [2],18% and 8%
same,Population Tubulin-Different-Phenotype (%),Fibroblast; [2],11% and 7%
same,Total Cell Count,Fibroblast; [2],175 and 251
same,Population Apoptotic (%),Fibroblast; [3],76% and 100%
same,Population Fragmented Nuclei (%),Fibroblast; [3],21% and 26%
same,Population Healthy Nuclei (%),Fibroblast; [3],73% and 72%
same,Population Hoechst High Intensity Objects (%),Fibroblast; [3],0%
same,Population Membrane Permeable-Phenotype (%),Fibroblast; [3],4% and 1%
same,Population Mitochondria Different-Phenotype (%),Fibroblast; [3],0%
same,Population Mitotic Cells (%),Fibroblast; [3],23% and 0%
same,Population Normal (%),Fibroblast; [3],100%
same,Population Pyknosed Nuclei (%),Fibroblast; [3],4% and 0%
same,Population Tubulin-Different-Phenotype (%),Fibroblast; [3],12% and 3%
same,Total Cell Count,Fibroblast; [3],292 and 324
same,Population Apoptotic (%),HEK-293T; [4],48% and 46%
same,Population Fragmented Nuclei (%),HEK-293T; [4],3% and 4%
same,Population Healthy Nuclei (%),HEK-293T; [4],84% and 85%
same,Population Hoechst High Intensity Objects (%),HEK-293T; [4],7% and 5%
same,Population Membrane Permeable-Phenotype (%),HEK-293T; [4],5% and 3%
same,Population Mitochondria Different-Phenotype (%),HEK-293T; [4],23% and 12%
same,Population Mitotic Cells (%),HEK-293T; [4],51% and 53%
same,Population Normal (%),HEK-293T; [4],92% and 94%
same,Population Pyknosed Nuclei (%),HEK-293T; [4],12% and 10%
same,Population Tubulin-Different-Phenotype (%),HEK-293T; [4],50% and 47%
same,Total Cell Count,HEK-293T; [4],505 and 645
same,Population Apoptotic (%),HEK-293T; [5],40% and 55%
same,Population Fragmented Nuclei (%),HEK-293T; [5],4%
same,Population Healthy Nuclei (%),HEK-293T; [5],87% and 85%
same,Population Hoechst High Intensity Objects (%),HEK-293T; [5],6% and 8%
same,Population Membrane Permeable-Phenotype (%),HEK-293T; [5],3% and 4%
same,Population Mitochondria Different-Phenotype (%),HEK-293T; [5],11%
same,Population Mitotic Cells (%),HEK-293T; [5],59% and 45%
same,Population Normal (%),HEK-293T; [5],93% and 91%
same,Population Pyknosed Nuclei (%),HEK-293T; [5],8% and 9%
same,Population Tubulin-Different-Phenotype (%),HEK-293T; [5],54% and 52%
same,Total Cell Count,HEK-293T; [5],819 and 669
same,Population Apoptotic (%),HEK-293T; [6],47% and 31%
same,Population Fragmented Nuclei (%),HEK-293T; [6],6% and 5%
same,Population Healthy Nuclei (%),HEK-293T; [6],83% and 88%
same,Population Hoechst High Intensity Objects (%),HEK-293T; [6],7%
same,Population Membrane Permeable-Phenotype (%),HEK-293T; [6],1% and 3%
same,Population Mitochondria Different-Phenotype (%),HEK-293T; [6],8% and 3%
same,Population Mitotic Cells (%),HEK-293T; [6],52% and 68%
same,Population Normal (%),HEK-293T; [6],92%
same,Population Pyknosed Nuclei (%),HEK-293T; [6],9% and 6%
same,Population Tubulin-Different-Phenotype (%),HEK-293T; [6],25% and 24%
same,Total Cell Count,HEK-293T; [6],778 and 975
same,Population Apoptotic (%),HEK-293T; [1],38% and 37%
same,Population Fragmented Nuclei (%),HEK-293T; [1],7% and 8%
same,Population Healthy Nuclei (%),HEK-293T; [1],88% and 87%
same,Population Hoechst High Intensity Objects (%),HEK-293T; [1],8% and 7%
same,Population Membrane Permeable-Phenotype (%),HEK-293T; [1],5% and 4%
same,Population Mitochondria Different-Phenotype (%),HEK-293T; [1],3%
same,Population Mitotic Cells (%),HEK-293T; [1],61% and 62%
same,Population Normal (%),HEK-293T; [1],91% and 92%
same,Population Pyknosed Nuclei (%),HEK-293T; [1],4%
same,Population Tubulin-Different-Phenotype (%),HEK-293T; [1],35% and 38%
same,Total Cell Count,HEK-293T; [1],1332 and 988
same,Population Apoptotic (%),HEK-293T; [2],10% and 5%
same,Population Fragmented Nuclei (%),HEK-293T; [2],10% and 11%
same,Population Healthy Nuclei (%),HEK-293T; [2],85% and 84%
same,Population Hoechst High Intensity Objects (%),HEK-293T; [2],8% and 9%
same,Population Membrane Permeable-Phenotype (%),HEK-293T; [2],3% and 6%
same,Population Mitochondria Different-Phenotype (%),HEK-293T; [2],1% and 0%
same,Population Mitotic Cells (%),HEK-293T; [2],89% and 94%
same,Population Normal (%),HEK-293T; [2],91% and 90%
same,Population Pyknosed Nuclei (%),HEK-293T; [2],3%
same,Population Tubulin-Different-Phenotype (%),HEK-293T; [2],10% and 14%
same,Total Cell Count,HEK-293T; [2],1964 and 2487
same,Population Apoptotic (%),HEK-293T; [3],6% and 16%
same,Population Fragmented Nuclei (%),HEK-293T; [3],22% and 20%
same,Population Healthy Nuclei (%),HEK-293T; [3],75% and 77%
same,Population Hoechst High Intensity Objects (%),HEK-293T; [3],9% and 10%
same,Population Membrane Permeable-Phenotype (%),HEK-293T; [3],10%
same,Population Mitochondria Different-Phenotype (%),HEK-293T; [3],0%
same,Population Mitotic Cells (%),HEK-293T; [3],93% and 83%
same,Population Normal (%),HEK-293T; [3],90% and 89%
same,Population Pyknosed Nuclei (%),HEK-293T; [3],2%
same,Population Tubulin-Different-Phenotype (%),HEK-293T; [3],20% and 21%
same,Total Cell Count,HEK-293T; [3],3504 and 2430
